Laboratory results: ChEMBL document CHEMBL4014344, “Discovery of the Soluble Guanylate Cyclase Stimulator Vericiguat (BAY 1021189) for the Treatment of Chronic Heart Failure” (J Med Chem, 2017)
Calls of active or inactive are those of the source. No cut-off for these calls is given here.

Columns and labels:
Cytochrome P450 3A4 [1] = target: T1, Cytochrome P450 3A4 (Homo sapiens, UniProt P08684); assay: Inhibition of human liver microsomes CYP3A4 using testosterone as substrate preincubated with compound followed by substrate addition; format: ADME
T1 sequence (P08684 whole entry): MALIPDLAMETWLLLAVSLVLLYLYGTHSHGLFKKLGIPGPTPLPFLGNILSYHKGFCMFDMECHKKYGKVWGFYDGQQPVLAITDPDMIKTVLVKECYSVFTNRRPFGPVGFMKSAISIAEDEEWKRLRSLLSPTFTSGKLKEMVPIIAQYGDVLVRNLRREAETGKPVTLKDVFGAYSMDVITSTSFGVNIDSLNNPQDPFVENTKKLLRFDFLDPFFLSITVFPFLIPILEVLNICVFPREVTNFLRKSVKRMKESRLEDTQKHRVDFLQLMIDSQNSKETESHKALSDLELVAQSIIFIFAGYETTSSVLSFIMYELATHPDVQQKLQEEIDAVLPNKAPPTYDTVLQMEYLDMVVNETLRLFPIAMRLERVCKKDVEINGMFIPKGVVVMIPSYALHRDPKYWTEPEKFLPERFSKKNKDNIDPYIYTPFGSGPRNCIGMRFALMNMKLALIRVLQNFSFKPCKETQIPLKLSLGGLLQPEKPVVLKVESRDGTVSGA

[2] = Stimulation of rat sGC expressed in CHO cells using GTP as substrate assessed as increase in cGMP formation treated for 6 mins in presence of 100 nM SNAP by luminescence assay; format: cell-based
Method in brief: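 CHO reporter cells overexpressing sGC, cultured 1 or 2 d, then loaded 3 h with coelenterazine in calcium-free Tyrode. Compound serial dilutions applied 6 min. Calcium added (final 3 mM) and luminescence read for 40 s by CCD camera. SNAP co-applied at 30 or 100 nM where stated. ODQ condition: 10 μM ODQ pretreatment for 3 h.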

Artery = assay: Inhibition of U46619-induced contractions in porcine coronary artery rings; format: functional; settings: Sus scrofa
Homo sapiens = species: Homo sapiens; assay: Stimulation of sGC (unknown origin) using alpha-[32P]-GTP as substrate assessed as increase in [32P]-cGMP formation at 100 uM in presence of sGC inhibitor ODQ
Method in brief: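 Purified recombinant sGC (0.2 μg/mL) assayed by [32P]-cGMP formation from α-[32P]-GTP, with 200 μM GTP, 3 mM Mn2+/Mg2+ and 1 mM cGMP. Substrate turnover kept <10%. DMSO ≤1% (v/v). ODQ present. Activity expressed as x-fold over basal. Duplicates, repeated five times.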

[3] = Drug metabolism in human hepatocytes assessed as CYP-mediated (2S,3S,4S,5R,6R)-6-(6-amino-2-(5-fluoro-1-(2-fluorobenzyl)-1H-pyrazolo[3,4-b]pyridin-3-yl)-5-(methoxycarbonylamino)pyrimidin-4-ylamino)-3,4,5-trihydroxytetrahydro-2H-pyran-2-carboxylic acid metabolite formation; format: ADME, cell-based
Rattus norvegicus [4] = assay: Antihypertensive activity in L-NAME-treated renin transgenic rat co-expressing RenTG(mRRen2)27 assessed as reduction in Kim-1 expression at 3 to 10 mg/kg administered qd via oral gavage up to 21 days; format: functional, organism-based
Method in brief: (§1)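 Male RenTG(mRRen2)27 rats, 8 weeks old, given L-NAME in drinking water (50 mg/L) throughout. Randomised to placebo (2 mL/kg qd, n = 20) or 3 and 10 mg/kg/day po by gavage qd (n = 15 per group). Tail-cuff blood pressure on day 0, 7, 14 and 21. Plasma taken at day 22 end. Unpaired t test, mean ± SEM.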

Saphenous artery = assay: Inhibition of phenylephrine-induced contractions in Chinchilla rabbit saphenous artery rings administered at the beginning of the last resting period of 28 mins; format: functional; settings: Oryctolagus cuniculus
[5] = target: T2, Guanylate cyclase soluble subunit alpha-1 (Rattus norvegicus) (UniProt P19686); assay: Stimulation of rat recombinant sGCalpha1 subunit expressed in CHO cells using alpha-[32P]GTP as substrate assessed as >=3 fold increase in [32P]cGMP formation after 10 mins by radioimmunoassay; format: cell-based
T2 sequence (whole entry): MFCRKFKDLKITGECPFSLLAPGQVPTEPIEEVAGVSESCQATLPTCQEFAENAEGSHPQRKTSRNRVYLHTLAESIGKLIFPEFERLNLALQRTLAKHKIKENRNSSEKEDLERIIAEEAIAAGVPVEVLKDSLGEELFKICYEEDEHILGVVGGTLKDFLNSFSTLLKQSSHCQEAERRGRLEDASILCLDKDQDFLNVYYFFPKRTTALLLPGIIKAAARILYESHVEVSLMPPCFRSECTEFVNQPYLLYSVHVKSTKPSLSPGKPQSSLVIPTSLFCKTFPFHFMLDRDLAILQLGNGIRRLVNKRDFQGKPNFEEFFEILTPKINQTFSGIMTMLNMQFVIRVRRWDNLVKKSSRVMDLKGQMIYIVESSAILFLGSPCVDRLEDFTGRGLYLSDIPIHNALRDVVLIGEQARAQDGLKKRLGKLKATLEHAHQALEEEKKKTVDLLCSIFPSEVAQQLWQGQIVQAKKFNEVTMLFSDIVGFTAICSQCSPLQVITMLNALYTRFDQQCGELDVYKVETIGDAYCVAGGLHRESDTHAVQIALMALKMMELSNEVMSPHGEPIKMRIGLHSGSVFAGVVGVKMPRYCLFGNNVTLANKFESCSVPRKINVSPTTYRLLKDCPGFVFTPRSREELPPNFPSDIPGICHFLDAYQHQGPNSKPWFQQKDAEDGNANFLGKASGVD

Rattus norvegicus [6] = assay: Effect on mortality in L-NAME-treated renin transgenic rat co-expressing RenTG(mRRen2)27 assessed as survival rate at 10 mg/kg administered qd via oral gavage up to 21 days (reference value: 25%); format: functional; settings: 504 h
Rattus norvegicus [7] = assay: Antihypertensive activity in L-NAME-treated renin transgenic rat co-expressing RenTG(mRRen2)27 assessed as reduction in plasma ANP levels at 3 to 10 mg/kg administered qd via oral gavage up to 21 days; format: functional, organism-based; method in brief: as §1
Cytochrome P450 2C19 = Cytochrome P450 2C19 (Homo sapiens, UniProt P33261); assay: Inhibition of human liver microsomes CYP2C19 using S-mephenytoin as substrate; format: ADME
Sequence of Cytochrome P450 2C19 (P33261 whole entry): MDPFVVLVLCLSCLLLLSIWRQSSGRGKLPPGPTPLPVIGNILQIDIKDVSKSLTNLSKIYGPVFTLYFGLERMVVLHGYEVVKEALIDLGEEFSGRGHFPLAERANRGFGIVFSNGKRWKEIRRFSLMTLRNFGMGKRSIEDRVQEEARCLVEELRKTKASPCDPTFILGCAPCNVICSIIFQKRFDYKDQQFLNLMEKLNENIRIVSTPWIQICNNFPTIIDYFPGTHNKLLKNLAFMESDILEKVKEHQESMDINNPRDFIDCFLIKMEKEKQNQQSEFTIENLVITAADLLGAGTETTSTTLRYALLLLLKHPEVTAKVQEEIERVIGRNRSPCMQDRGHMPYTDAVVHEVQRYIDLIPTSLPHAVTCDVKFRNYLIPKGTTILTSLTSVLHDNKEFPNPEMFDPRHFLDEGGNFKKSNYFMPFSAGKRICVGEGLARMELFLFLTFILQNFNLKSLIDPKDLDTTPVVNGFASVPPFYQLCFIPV

Cytochrome P450 3A4 [8] = target: T1, Cytochrome P450 3A4; assay: Inhibition of human liver microsomes CYP3A4 using testosterone as substrate; format: ADME

In the case of `COC(=O)Nc1c(N)nc(-c2nn(Cc3ccccc3F)c3ncc(F)cc23)nc1N` [VERICIGUAT], the IC50 (Cytochrome P450 3A4 [1]) is reported as over 50000 nM, the EC50 [2] is reported as 10.6 nM and the IC50 (Artery) is reported as 956 nM. The Activity (Homo sapiens) was “inactive”, the Drug metabolism [3] was “Metabolite_Detected” and the Activity (Rattus norvegicus [4]) was “Active”. It also gave an IC50 (Saphenous artery) of 798 nM, an MEC [5] of 0.3 µM and a survival at 10 mg/kg (Rattus norvegicus [6]) of 90%. The Activity (Rattus norvegicus [7]) was “Active”, the IC50 (Cytochrome P450 2C19) was over 50000 nM and the IC50 (Cytochrome P450 3A4 [8]) was over 50000 nM.
